Data as given in ChEMBL document CHEMBL1132360, “N-Substituted (2,3-dihydro-1,4-benzodioxin-2-yl)methylamine derivatives as D(2) antagonists/5-HT(1A) partial agonists with potential as atypical antipsychotic agents” (J Med Chem, 1999).

What was measured:
D(2) dopamine receptor = D(2) dopamine receptor (Homo sapiens, UniProt P14416); assay: The compound was tested for binding affinity against human Dopamine receptor D2L
[1] = target: T1, 5-hydroxytryptamine receptor 1A (Homo sapiens, UniProt P08908); assay: The compound was tested for binding affinity against 5-hydroxytryptamine 1A receptor receptor
T1 sequence (P08908 whole entry): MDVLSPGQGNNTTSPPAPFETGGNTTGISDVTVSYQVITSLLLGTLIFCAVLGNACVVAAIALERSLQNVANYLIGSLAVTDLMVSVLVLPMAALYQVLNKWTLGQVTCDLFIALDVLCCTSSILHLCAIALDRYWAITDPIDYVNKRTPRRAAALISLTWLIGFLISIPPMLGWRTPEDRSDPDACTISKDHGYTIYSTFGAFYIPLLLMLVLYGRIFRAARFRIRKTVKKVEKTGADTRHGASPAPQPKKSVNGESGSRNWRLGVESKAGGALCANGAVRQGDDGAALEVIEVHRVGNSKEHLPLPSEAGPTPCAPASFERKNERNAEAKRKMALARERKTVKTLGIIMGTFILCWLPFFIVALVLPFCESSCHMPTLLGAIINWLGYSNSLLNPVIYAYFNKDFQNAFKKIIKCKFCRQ

Mus musculus = assay: Antagonistic activity against apomorphine induced climbing in the mouse after po administration; assay type: functional
Procedure, shortened: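 Male CD1 mice (20–25 g), groups of 10, dosed po with compound or vehicle ([…]) at set times before apomorphine 0.88 mg/kg sc. Each mouse placed in an inverted open-ended wire cage; climbing scored 0–2 at 10 and 20 min after apomorphine.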

[2] = target: T2, Adrenergic receptor alpha-1 (Homo sapiens, UniProt P35348+P25100+P35368); assay: The compound was tested for binding affinity against human Alpha-1 adrenergic receptor; assay type: protein assay
T2 sequence (P35348 whole entry): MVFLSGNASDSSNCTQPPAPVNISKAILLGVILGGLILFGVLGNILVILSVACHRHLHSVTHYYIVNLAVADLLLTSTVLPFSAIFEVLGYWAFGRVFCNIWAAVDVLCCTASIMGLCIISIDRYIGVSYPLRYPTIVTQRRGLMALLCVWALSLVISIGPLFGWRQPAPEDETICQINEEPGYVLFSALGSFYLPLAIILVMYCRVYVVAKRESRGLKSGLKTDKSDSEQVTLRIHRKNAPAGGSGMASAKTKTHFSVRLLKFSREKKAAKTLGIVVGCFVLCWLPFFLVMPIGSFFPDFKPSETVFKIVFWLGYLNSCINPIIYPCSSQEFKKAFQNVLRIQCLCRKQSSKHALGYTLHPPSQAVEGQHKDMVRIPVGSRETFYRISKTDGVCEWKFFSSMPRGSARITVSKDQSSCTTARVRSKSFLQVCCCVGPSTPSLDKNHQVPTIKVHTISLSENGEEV
T2 sequence (P25100 whole entry): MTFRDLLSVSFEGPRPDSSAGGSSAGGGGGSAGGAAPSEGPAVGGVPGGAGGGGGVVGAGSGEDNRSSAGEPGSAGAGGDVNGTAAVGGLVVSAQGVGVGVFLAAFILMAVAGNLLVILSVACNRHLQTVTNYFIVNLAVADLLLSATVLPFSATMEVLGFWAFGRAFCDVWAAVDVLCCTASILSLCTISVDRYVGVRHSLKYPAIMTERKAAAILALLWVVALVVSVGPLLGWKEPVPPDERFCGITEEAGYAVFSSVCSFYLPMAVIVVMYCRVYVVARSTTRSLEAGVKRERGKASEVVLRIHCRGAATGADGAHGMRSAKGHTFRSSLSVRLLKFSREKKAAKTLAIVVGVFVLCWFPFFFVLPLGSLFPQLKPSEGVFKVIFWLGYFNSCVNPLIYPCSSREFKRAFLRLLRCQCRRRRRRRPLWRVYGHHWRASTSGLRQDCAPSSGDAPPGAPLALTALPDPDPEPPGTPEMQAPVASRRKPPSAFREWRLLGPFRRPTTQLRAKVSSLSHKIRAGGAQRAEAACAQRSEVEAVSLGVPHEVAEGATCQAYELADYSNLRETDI
T2 sequence (P35368 whole entry): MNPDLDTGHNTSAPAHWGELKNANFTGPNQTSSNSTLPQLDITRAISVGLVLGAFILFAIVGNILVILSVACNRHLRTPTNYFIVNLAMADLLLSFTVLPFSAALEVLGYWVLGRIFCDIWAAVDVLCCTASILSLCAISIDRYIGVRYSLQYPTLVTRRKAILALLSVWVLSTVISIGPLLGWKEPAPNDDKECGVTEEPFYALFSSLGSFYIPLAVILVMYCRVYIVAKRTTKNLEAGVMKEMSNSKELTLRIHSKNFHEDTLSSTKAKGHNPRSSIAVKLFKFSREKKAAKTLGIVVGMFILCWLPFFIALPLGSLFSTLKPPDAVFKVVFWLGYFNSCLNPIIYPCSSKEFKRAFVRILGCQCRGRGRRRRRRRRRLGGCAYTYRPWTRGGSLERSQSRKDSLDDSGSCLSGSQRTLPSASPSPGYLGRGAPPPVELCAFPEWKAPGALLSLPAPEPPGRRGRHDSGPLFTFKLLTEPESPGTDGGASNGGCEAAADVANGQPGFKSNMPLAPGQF
Procedure, shortened: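 Postmortem human cortex membranes, stored at −80 °C, assayed in 50 mM Tris-HCl pH 7.6. Incubated with 0.1 nM [3H]prazosin for 30 min at 30 °C, test agent at 10^-6 M or 10 concentrations; 5 μM phentolamine for nonspecific binding. IC50 by curve fitting, converted to Ki (Cheng–Prusoff).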

D(3) dopamine receptor = D(3) dopamine receptor (Homo sapiens, UniProt P35462); assay: The compound was tested for binding affinity against human Dopamine receptor D3
Chain of D(3) dopamine receptor (P35462 whole entry): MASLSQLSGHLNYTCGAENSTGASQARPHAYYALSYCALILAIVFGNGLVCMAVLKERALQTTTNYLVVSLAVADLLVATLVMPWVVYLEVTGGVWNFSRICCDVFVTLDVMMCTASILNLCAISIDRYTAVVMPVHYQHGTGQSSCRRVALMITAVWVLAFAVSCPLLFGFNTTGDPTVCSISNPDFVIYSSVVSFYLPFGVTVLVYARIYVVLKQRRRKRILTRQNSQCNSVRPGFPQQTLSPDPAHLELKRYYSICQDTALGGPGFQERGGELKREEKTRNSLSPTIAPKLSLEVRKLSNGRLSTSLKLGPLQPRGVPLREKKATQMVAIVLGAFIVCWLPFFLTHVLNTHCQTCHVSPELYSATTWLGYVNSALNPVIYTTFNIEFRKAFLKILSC

Rattus norvegicus = assay: The compound was tested in vivo for induction of catalepsy in rat after ip administration; assay type: functional
Procedure, shortened: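 Male rats (130–190 g), groups of five, injected ip with compound solution (1 mL/kg). Catalepsy assessed at three times by placing each paw on a 45 mm rubber bung; a paw held 15 s scores 1 (group maximum 20 = 100%). ED50 from percent catalepsy at the final reading, by adapted Litchfield–Wilcoxon.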

[3] = target: T2, Adrenergic receptor alpha-1; assay: Binding affinity towards Alpha-1 adrenergic receptor in human cortex membranes; assay type: cell membranes
[4] = target: 5-hydroxytryptamine receptor 1B (Sus scrofa, UniProt P79399); assay: The compound was tested for binding affinity against 5-hydroxytryptamine 1B receptor
Chain of 5-hydroxytryptamine receptor 1B (P79399 whole entry): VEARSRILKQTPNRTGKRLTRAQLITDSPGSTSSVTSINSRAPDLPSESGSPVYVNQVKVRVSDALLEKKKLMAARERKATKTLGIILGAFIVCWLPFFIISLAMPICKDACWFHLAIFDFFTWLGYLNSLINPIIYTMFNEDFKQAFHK
Procedure, shortened: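 Pig caudate membranes washed at 37 °C to remove endogenous 5-HT, in 50 mM Tris-HCl pH 7.7. Incubated 45 min at 25 °C with 4 nM [3H]sumatriptan plus CaCl2, pargyline and ascorbate, test agent at 10^-6 M; 10 μM 5-HT for nonspecific binding. Filtration, scintillation counting; percent displacement of specific binding.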

D(1A) dopamine receptor = D(1A) dopamine receptor (Homo sapiens, UniProt P21728); assay: The compound was tested for binding affinity against human Dopamine receptor D1
Chain of D(1A) dopamine receptor (P21728 whole entry): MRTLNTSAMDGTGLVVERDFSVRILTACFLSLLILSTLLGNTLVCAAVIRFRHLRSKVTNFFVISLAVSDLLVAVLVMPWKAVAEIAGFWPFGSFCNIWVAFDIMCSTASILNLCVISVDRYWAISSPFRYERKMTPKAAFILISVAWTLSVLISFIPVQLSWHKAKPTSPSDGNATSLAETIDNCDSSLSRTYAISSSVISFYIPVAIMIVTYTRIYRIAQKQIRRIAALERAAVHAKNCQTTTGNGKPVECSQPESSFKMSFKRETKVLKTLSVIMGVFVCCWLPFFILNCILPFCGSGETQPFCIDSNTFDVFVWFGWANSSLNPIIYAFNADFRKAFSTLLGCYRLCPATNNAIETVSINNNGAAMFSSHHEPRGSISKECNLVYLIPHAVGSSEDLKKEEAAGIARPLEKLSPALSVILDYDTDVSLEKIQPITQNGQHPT

Chain of D(2) dopamine receptor (P14416 whole entry): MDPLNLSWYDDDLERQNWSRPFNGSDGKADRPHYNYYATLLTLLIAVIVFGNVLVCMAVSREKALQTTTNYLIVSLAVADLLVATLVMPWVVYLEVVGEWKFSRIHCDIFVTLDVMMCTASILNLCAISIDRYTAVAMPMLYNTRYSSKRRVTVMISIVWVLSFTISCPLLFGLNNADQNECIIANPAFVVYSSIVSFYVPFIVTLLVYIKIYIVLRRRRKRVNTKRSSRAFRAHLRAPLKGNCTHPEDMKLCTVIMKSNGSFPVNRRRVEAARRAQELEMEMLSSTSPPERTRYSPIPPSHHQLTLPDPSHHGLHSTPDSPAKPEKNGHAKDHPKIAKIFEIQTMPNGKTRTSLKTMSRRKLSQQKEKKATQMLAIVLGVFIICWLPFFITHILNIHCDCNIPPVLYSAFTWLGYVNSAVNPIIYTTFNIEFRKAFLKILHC

COc1ccccc1N1CCC(CNCC2COc3ccc(Cl)cc3O2)CC1 (centres undefined)
Ki (D(2) dopamine receptor): 13.2 nM
Ki [1]: 3.6 nM
ED50 (Mus musculus): 5 mg/kg
Ki [2]: 181 nM
Ki (D(3) dopamine receptor): 1.6 nM
ED50 (Rattus norvegicus): 188 mg/kg
Ki [3]: 53 nM
Ki [4]: > 1000 nM
Ki (D(1A) dopamine receptor): > 1000 nM
